Laboratory results published in ChEMBL document CHEMBL1130077, “Synthesis and antitumor properties of N-[2-(dimethylamino)ethyl]carboxamide derivatives of fused tetracyclic quinolines and quinoxalines: a new class of putative topoisomerase inhibitors” (J Med Chem, 1997).

Experiments:
[1] = Inhibitory concentration against Human Jurkat leukemia (JLC) cell proliferation; assay type: functional
How it was run: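 Human Jurkat leukemia (JL_C) cells at 3.75 × 10³ per well, cultured 4 days with drug. Sulforhodamine read-out. IC50 is the concentration reducing cell number to 50% of untreated controls. Duplicate independent assays, coefficient of variation 6.3%.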

[2] = Inhibitory concentration against Murine Lewis lung carcinoma (LLC) cell proliferation; assay type: functional, cell-based; settings: Mus musculus
How it was run: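 Lewis lung carcinoma (LLTC) cells plated at 10³ per well and exposed to drug for 4 days. Growth was measured by sulforhodamine assay. IC50 is the concentration giving 50% of control cell number. Independent assays were run in duplicate, with a coefficient of variation of 12%.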

[3] = Inhibitory concentration to reduce cell number to 50% of Murine P388 leukemia cell culture; assay type: functional, Mus musculus
How it was run: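 Murine P388 leukemia cells seeded at 4.5 × 10³ per well and grown 3 days with drug. Growth was read by [³H]TdR uptake. IC50 is the drug concentration that reduces cell number to 50% of control cultures. Independent assays were run in duplicate, with a coefficient of variation of 12%.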

[4] = Ratio of inhibitory concentration of Human Jurkat leukemia A (JLA) and Human Jurkat leukemia C (JLC); assay type: functional
How it was run: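 Human Jurkat leukemia cells (JLC) and their amsacrine-resistant derivative (JLA) were seeded at 3.75 × 10³ cells/well and grown 4 days with drug. Growth was read by sulforhodamine assay. IC50 is the drug level cutting cell number to 50% of control cultures; the ratio is IC50(JLA)/IC50(JLC). Independent assays were run in duplicate; CVs were 9.3% (JLA) and 6.3% (JLC).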

[5] = Ratio of inhibitory concentration of Human Jurkat leukemia D (JLD) and Human Jurkat leukemia C (JLC); assay type: functional
How it was run: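 Parental Jurkat (JL_C) and its amsacrine-resistant (JL_A) and doxorubicin-resistant (JL_D) derivatives, each seeded at 3.75 × 10³ per well for 4 days of drug exposure. Sulforhodamine assay gave IC50 (50% of control cell number). The ratio is resistant-line IC50 over JL_C IC50. Duplicate assays; coefficients of variation 9.3% (JL_A) and 5.7% (JL_D).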

Row | Compound | IC50 [1] [nM] | IC50 [2] [nM] | IC50 [3] [nM] | IC50 ratio [4] | IC50 ratio [5]
1 | CN(C)CCNC(=O)c1cccc2nc3c(nc12)-c1ccccc1C3=O | 1100 | 880 | 700 | 1 | 1.1
2 | COc1cccc2c1C(=O)c1c(O)c3c(c(O)c1C2=O)C[C@@](O)(C(=O)CO)C[C@@H]3O[C@H]1C[C@H](N)[C@H](O)[C@H](C)O1 [DOXORUBICIN] | 9.6 | 22 | 15 | 4.4 | 90
3 | CN(C)CCNC(=O)c1cccc2cc3sc4ccccc4c3nc12 | 170 | 66 | 46 | 1.5 | 1.6
4 | CN(C)CCNC(=O)c1cccc2cc3ccccc3nc12 | 580 | – | 98 | – | –
5 | COc1cc([C@@H]2c3cc4c(cc3[C@@H](O[C@@H]3O[C@@H]5CO[C@@H](C)O[C@H]5[C@H](O)[C@H]3O)[C@H]3COC(=O)[C@H]23)OCO4)cc(OC)c1O [ETOPOSIDE] | 160 | 180 | 25 | 13 | 90
6 | CN(C)CCNC(=O)c1cc(Cl)cc2nc3oc4ccccc4c3nc12 | > 2000 | > 2000 | 5800 | – | –
7 | CN(C)CCNC(=O)c1cccc2cc3c(nc12)C(=O)c1ccccc1-3 | 370 | 150 | 85 | 0.9 | 0.9
8 | CN(C)CCNC(=O)c1cccc2cc3[nH]c4ccccc4c3nc12 | 450 | 290 | 370 | 1 | 1.1
9 | CN(C)CCNC(=O)c1cccc2cc3oc4ccccc4c3nc12 | 430 | 210 | 170 | 1.2 | 1.2
10 | CN(C)CCNC(=O)c1cccc2c(C(=O)NCCN(C)C)c3sc4ccccc4c3nc12 | 34 | 30 | 25 | 0.5 | 0.9
11 | CN(C)CCNC(=O)c1cccc2cc3c(nc12)-c1ccccc1S3(=O)=O | 860 | 430 | 1800 | 3.2 | 4.2
12 | CN(C)CCNC(=O)c1cccc2cc3c(nc12)-c1ccccc1C3 | 320 | 190 | 88 | 1.8 | 1.9
13 | CN(C)CCNC(=O)c1cc(Cl)cc2[nH]c3c4ccccc4nc-3nc12 | 300 | 360 | 15000 | 1.2 | 1.3
14 | CN(C)CCNC(=O)c1cccc2[nH]c3c4ccccc4nc-3nc12 | 1400 | 990 | 670 | 0.9 | 1
15 | COc1cc(NS(C)(=O)=O)ccc1Nc1c2ccccc2nc2ccccc12 [AMSACRINE] | 37 | 12 | 20 | 85 | 74
16 | CC[C@@]1(O)C(=O)OCc2c1cc1n(c2=O)Cc2cc3ccccc3nc2-1 [CAMPTOTHECIN] | 5.6 | 33 | – | 2 | 1.4
17 | CN(C)CCNC(=O)c1cc(Cl)cc2nc3c(nc12)oc1ccccc13 | 1500 | 1400 | 6800 | 1.2 | > 1.3
18 | CN(C)CCNC(=O)c1cccc2nc3sc4ccccc4c3nc12 | 150 | 110 | 100 | 1.9 | 2.7
19 | CN(C)CCNC(=O)c1cccc2nc3c(nc12)-c1ccccc1C3 | 550 | 390 | 360 | 1 | 1
20 | CN(C)CCNC(=O)c1cc(Cl)cc2[nH]c3nc4ccccc4c-3nc12 | 980 | 700 | 1600 | 0.8 | 0.9
21 | CN(C)CCNC(=O)c1cccc2cc3c(nc12)-c1ccccc1C3=O | 180 | 91 | 130 | 1.2 | 0.9
22 | CN(C)CCNC(=O)c1cccc2nc3c(nc12)oc1ccccc13 | 2600 | 1700 | 2200 | 1 | 1
